# Rows were chosen to be rich in hits. Some 12% of all compounds tested hit in one or more screens of this group.
# WT yeast gro inh: growth inhibition of WT yeast, mitochondrial fusion screen; mitochondrial fusion phenotypic screen, WT strain; inhibition, % at 10 µM; 2.1% of 190,000 active; AID 1362; in the data active = inhibition above about 58%; tested in S. cerevisiae
# ROMK primary: modulators of human ROMK potassium channel | AID 1918 | 2% of 130,000 active | P48048 | B-score at 10 µM | Tet-inducible ROMK, thallium flux fluorescence; actives lie on both sides;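 active = signal ratio slope over the read window, or its plate-corrected B-score, at least 3 SD from the plate mean, either direction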;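 also: B-score of the F/F0 ratio slope over 7 to 12 s after thallium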
# Diaphorase inh: inhibits diaphorase or chemically oxidizes, flagging diaphorase assay artifacts; 0.69% of 190,000 active; diaphorase resazurin-to-resorufin fluorescence, NADH, 16 min; bacterial (C. kluyveri) enzyme, not human; AID 1217; inhibition, % at 20 µM;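 active = primary screen inhibition at 20 µM above a set limit, cut at about 50% in these data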;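 also: plate controls were DMSO with full reaction for no effect and wells lacking NADH for full effect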
#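 System: Diaphorase enzyme from Clostridium kluyveri | Amount: Enzyme working solution with 0.14 U/mL diaphorase | Benchmarks: No-NADH positive control and DMSO neutral control | Signal: Fluorescence of resorufin formed from resazurin, Ex 544/Em 590 nm | Schedule: 16-min room-temperature incubation before reading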
# L major viab: inhibitors of Leishmania major promastigote growth; inhibition, % at 10 µM; Leishmania major promastigotes, resazurin fluorescence viability; 9% of 200,000 active; in the data active = inhibition above about 50%;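 also: promastigotes grown with compound for 44 hours at 28 °C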
# Diaph act CS: diaphorase activation or chemical reduction counter-screen; 0.005% of 190,000 active; AID 1229; activation factor at 20 µM; Diaphorase/resazurin coupled assay, resorufin fluorescence, 16 min; active compounds read high; 1 = vehicle wells, 0 = NADH-free wells;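 active = diaphorase activity raised at least twofold by the compound at 20 µM; inactive = activation factor below 2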
#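 Material: purified diaphorase enzyme from Clostridium kluyveri; Also added: 0.114 mM NADH and 0.1 mM resazurin, final amounts; Doses: single compound dose of 20 µM, 1% DMSO final; Times: 16 min enzyme reaction, ambient temperature; Detection: resorufin fluorescence, excitation 544 nm, emission 590 nm; Measure: increased resorufin signal from activators or reducing compounds.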
# KCC2 mod: modulates chloride dependent transport by human KCC2; Q9H2X9; KCC2 cells, thallium flux FluoZin-2 fluorescence; B-score of Tl+ flux slope (higher = more flux/activation; lower = inhibition) at 10 µM; 2.2% of 190,000 active;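 active = thallium flux slope and its plate-corrected score both differing from the plate sample mean at a set confidence after two filtering rounds, in either direction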;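 also: slope of fluorescence scaled to starting intensity during 10 to 20 s after thallium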
# Active calls of the source: *; · = no result given.
SMILES,WT yeast gro inh,ROMK primary,Diaphorase inh,L major viab,Diaph act CS,KCC2 mod
O=C(C(=O)N1CCN(c2cccc(Cl)c2)CC1)N1CCCCC1,3.0,0.24,1.0,6.0,1,0.0122
Cc1cc(OCCN2CCCCCC2)ccc1[N+](=O)[O-],8.9,·,19.3,91.5*,0.8,-0.0105
COc1cccc(NC(=O)Nc2ccccc2C(N)=O)c1,9.3,0.359,7.2,-3.2,0.9,0.206
O=C(CSc1nnc(-c2c[nH]c3ccccc23)n1CC1CCCO1)Nc1ccc2c(c1)OCCO2 (centres undefined),-3.6,-0.497,9.4,10.7,0.9,-0.442
CCC(C)COC(=O)C(C#N)c1nc2ccccc2nc1N1CCCCC1 (centres undefined),48.6,·,33.6,33.2,0.7,·
COc1ccc(-c2cc(C3CCN(Cc4ccc([N+](=O)[O-])cc4)CC3)[nH]n2)cc1,-5.7,0.0694,1.1,56.2*,1,·
Cc1ccc(-c2c[nH]c(=S)n2-c2ccccc2F)cc1,1.1,0.00488,15.2,-5.0,0.8,3.02
CN(c1ccccc1)S(=O)(=O)c1cccc(NS(=O)(=O)c2ccc(/C=C/C(=O)O)cc2)c1,0.7,-0.191,59.1*,-3.8,0.4,1.59
Nc1nnc(CCS(=O)(=O)c2ccc(Br)cc2)s1,-13.5,0.443,-4.1,0.0,1,1.24
O=C(CCN1C(=O)c2cccc3cccc(c23)C1=O)NCc1ccco1,-1.5,-0.0952,19.1,-1.9,0.8,·
O=C(Cc1ccccc1)N1CCCC(c2nc(-c3ccc(S(=O)(=O)N4CCCC4)cc3)no2)C1 (centres undefined),-1.3,-1.05,12.1,98.8*,0.9,-0.108
Clc1ccccc1CN(Cc1ccccc1)C(c1cccs1)c1nnnn1C1CCCC1 (centres undefined),-4.4,-0.278,-1.2,59.9*,1,0.471
CN(C)c1ccc(C(=S)NCc2ccco2)cc1,11.1,·,16.4,4.4,0.8,1.88
C=CCc1cccc2cc(C(=O)O)c(=O)oc12,-13.4,-0.0431,6.6,10.8,0.9,-0.781
CN(C)CCn1c(=S)[nH]c2ccccc2c1=O,-0.3,-1.09,-4.7,0.4,1,0.169
Cc1ccc(NCCC(=O)c2cccs2)cc1,-10.1,0.0254,7.8,71.9*,0.9,0.508
COc1cccc(NC(=O)N(Cc2ccco2)C(C)c2cccs2)c1 (centres undefined),-18.0,0.0686,13.4,60.6*,0.9,-1.49
O=C(NCc1ccco1)c1cc2cc3ccc(Cl)cc3nc2o1,2.9,·,-3.9,5.5,1,0.141
CCO[C@@H]1OC(C(=O)O)=C[C@H](c2csc3ccccc23)[C@H]1CCCO,-2.1,·,5.8,-6.3,0.9,-0.0787
O=C(NC1CCCC1)c1ccc(CSCc2ccccc2F)o1,1.8,-0.938,0.7,89.3*,1,-1.94
CCCn1c(=O)c2c(nc3n2CCS3)n(C)c1=O,2.0,-0.162,0.2,-1.5,1,0.594
O=C(/C=C/c1ccc(S(=O)(=O)N2CCOCC2)cc1)NCc1ccccc1,-14.0,·,14.1,5.0,0.9,-0.0323
COc1ccc(-c2noc(CCC(=O)NCCCN3CCN(c4ccc(F)cc4)CC3)n2)cc1,-3.3,1.7,8.1,13.6,0.9,0.168
O=C(NCc1ccco1)C1CCN(S(=O)(=O)Cc2ccccc2)CC1,-21.4,-0.087,11.4,-7.4,0.9,0.292
CCOC(=O)c1c(C)c(C(=O)N2CCc3ccccc3C2)c(C)n1CC,·,·,13.5,13.7,0.9,-4.56*
CCCn1c(N)c(CC)c(=O)[nH]c1=O,-4.0,0.303,5.4,-5.1,0.9,0.269

# High-throughput results as filed in PubChem BioAssay.
